Results published in ChEMBL document CHEMBL1133102, “Novel inhibitors of nucleoside triphosphate diphosphohydrolases: chemical synthesis and biochemical and pharmacological characterizations” (J Med Chem, 2000).

Key:
Assay type in all cases: tissue-based
[1] = molecular target: T1, Ectonucleoside triphosphate diphosphohydrolase 1 (Bos taurus, UniProt O18956); assay: (§1) Tested for inhibition of Nucleoside Triphosphate Diphosphohydrolase (NTPDase) from bovine spleen.
T1 sequence (O18956 whole entry): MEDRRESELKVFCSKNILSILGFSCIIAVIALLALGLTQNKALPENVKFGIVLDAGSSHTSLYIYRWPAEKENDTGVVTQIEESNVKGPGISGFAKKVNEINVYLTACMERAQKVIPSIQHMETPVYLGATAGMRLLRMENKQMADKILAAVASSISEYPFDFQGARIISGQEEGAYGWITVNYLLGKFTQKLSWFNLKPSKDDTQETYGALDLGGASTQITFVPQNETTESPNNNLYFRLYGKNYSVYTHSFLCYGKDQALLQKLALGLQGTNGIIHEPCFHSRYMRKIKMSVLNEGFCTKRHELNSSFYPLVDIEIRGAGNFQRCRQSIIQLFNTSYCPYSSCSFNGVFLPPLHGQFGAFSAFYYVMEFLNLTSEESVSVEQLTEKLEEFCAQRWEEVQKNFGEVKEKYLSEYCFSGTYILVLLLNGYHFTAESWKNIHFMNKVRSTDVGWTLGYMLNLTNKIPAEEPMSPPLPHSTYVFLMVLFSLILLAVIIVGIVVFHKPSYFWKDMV
Summary of the method: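 Bovine spleen particulate fraction. Medium: 8 mM CaCl2, 5 mM tetramisole, 50 mM Tris, 50 mM imidazole, pH 7.6, 37 °C. Started with 1.9 μg enzyme, stopped after 7 min; Pi release read by malachite green. Triplicate.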

[2] = compound: CCCCNc1nc(N)c2ncn([C@@H]3O[C@H](COP(=O)(O)OP(=O)(O)OP(=O)(O)O)[C@@H](O)[C@H]3O)c2n1; assay: as §1
Summary of the method: (§2)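 Bovine spleen particulate fraction. […] Medium: 8 mM CaCl2, 5 mM tetramisole, 50 mM Tris, 50 mM imidazole, pH 7.6, 37 °C. Started with 1.9 μg enzyme, stopped after 7 min; Pi release read by malachite green. Triplicate.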

[3] = compound: CCCCNc1nc2c(N)ncnc2n1[C@@H]1O[C@H](COP(=O)(O)OP(=O)(O)OP(=O)(O)O)[C@@H](O)[C@H]1O; assay: as §1; summary of the method: as §2
[4] = compound: CCCCOc1nc(N)c2ncn([C@@H]3O[C@H](COP(=O)(O)OP(=O)(O)OP(=O)(O)O)[C@@H](O)[C@H]3O)c2n1; assay: as §1; summary of the method: as §2
[5] = compound: CCCCOc1nc2c(N)ncnc2n1[C@@H]1O[C@H](COP(=O)(O)OP(=O)(O)OP(=O)(O)O)[C@@H](O)[C@H]1O; assay: as §1; summary of the method: as §2
[6] = compound: CCCCSc1nc(N)c2ncn(C3O[C@H](COP(=O)(O)OP(=O)(O)O)[C@@H](O)[C@H]3O)c2n1; assay: as §1; summary of the method: as §2
[7] = compound: CCCCSc1nc(N)c2ncn([C@@H]3O[C@H](COP(=O)(O)OP(=O)(O)OP(=O)(O)O)[C@@H](O)[C@H]3O)c2n1; assay: as §1; summary of the method: as §2
[8] = compound: CCSc1nc2c(N)ncnc2n1[C@@H]1O[C@H](COP(=O)(O)OP(=O)(O)OP(=O)(O)O)[C@@H](O)[C@H]1O; assay: as §1; summary of the method: as §2
[9] = compound: Nc1ncnc2c1nc(Br)n2C1O[C@H](COP(=O)(O)OP(=O)(O)OP(=O)(O)O)[C@@H](O)[C@H]1O; assay: as §1; summary of the method: as §2
[10] = compound: Nc1ncnc2c1ncn2[C@@H]1O[C@H](COP(=O)(O)OP(=O)(O)O)[C@@H](O)[C@H]1O; assay: as §1; summary of the method: as §2
[11] = compound: Nc1ncnc2c1ncn2[C@@H]1O[C@H](COP(=O)(O)OP(=O)(O)OP(=O)(O)O)[C@@H](O)[C@H]1O; assay: as §1; summary of the method: as §2

Molecule: Nc1ncnc2c1nc(SC1CCCCCC1)n2C1O[C@H](COP(=O)(O)OP(=O)(O)OP(=O)(O)O)[C@@H](O)[C@H]1O (stereo partly specified)
- Ki [1]: 31 µM

B1: Ectonucleoside triphosphate diphosphohydrolase 1 (Bos taurus), O18956 (protein)
chain: T1 sequence (O18956 whole entry)
- Km [2]: 32 µM
- Km [3]: 20 µM
- Km [4]: 28 µM
- Km [5]: 26 µM
- Km [6]: 63 µM
- Km [7]: 36 µM
- Km [8]: 12 µM
- Km [9]: 22 µM
- Km [10]: 33 µM
- Km [11]: 18 µM
